# According to ChEMBL document CHEMBL4680191, “Discovery of novel akt1 inhibitor induces autophagy associated death in hepatocellular carcinoma cells” (Eur J Med Chem, 2020):
# Calls of active or inactive are those of the source. The calls are words filed in the database; no cut-off is given here.
# What was measured:
# Huh-7 [1] = test: Induction of autophagy in human Huh-7 cells assessed as reduction in cell viability up to 72 hrs in presence of 3-MA by MTT assay; type: functional, cell-based; conditions: time hrs <=72
# [2] = molecular target: RAC-gamma serine/threonine-protein kinase (Homo sapiens, UniProt Q9Y243, S472D); test: Inhibition of full length human Akt3 S472D mutant using GRPRTSSFAEGKK as substrate incubated for 40 mins by scintillation counting method
# Sequence of RAC-gamma serine/threonine-protein kinase (Q9Y243 2-479 S472D limits assumed): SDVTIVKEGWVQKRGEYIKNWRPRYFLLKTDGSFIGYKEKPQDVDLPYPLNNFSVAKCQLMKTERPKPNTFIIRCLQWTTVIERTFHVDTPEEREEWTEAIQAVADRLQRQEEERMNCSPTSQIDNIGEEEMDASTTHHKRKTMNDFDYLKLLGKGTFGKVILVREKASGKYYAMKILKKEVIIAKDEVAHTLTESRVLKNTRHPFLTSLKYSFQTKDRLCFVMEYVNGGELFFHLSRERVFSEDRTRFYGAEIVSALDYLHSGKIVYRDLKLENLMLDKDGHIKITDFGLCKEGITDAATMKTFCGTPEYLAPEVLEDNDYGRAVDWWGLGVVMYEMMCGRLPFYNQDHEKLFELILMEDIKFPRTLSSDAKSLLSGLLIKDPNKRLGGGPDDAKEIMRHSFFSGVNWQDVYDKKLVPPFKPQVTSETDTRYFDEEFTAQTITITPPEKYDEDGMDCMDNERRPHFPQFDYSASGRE
# Outline: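 Eurofins KinaseProfiler enzymatic assay on human Akt isoforms. IC50 values are the mean of at least three independent replicates ± standard deviation.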
# Huh-7 [3] = test: Antitumour activity against human Huh-7 cells xenografted in nude mouse assessed as increase in LC3-2 at 20 to 50 mg/kg, ip up to 15 days by immunohistochemical analysis; type: functional, organism-based; conditions: dose 20-50 mg/kg, time day <=15
# Outline: (§1)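 Tumors came from Huh-7 xenografted nude mice dosed intraperitoneally at 25 or 50 mg/Kg for 15 days. For IHC, sections underwent microwave antigen retrieval (EDTA pH 8.0 or citrate pH 6.0), then primary antibody at 37 °C for 30-40 min. HRP polymer/secondary was applied for 30 min, with DAB development and control IgG.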
# Huh-7 [4] = test: Induction of autophagy in human Huh-7 cells assessed as increase in LC3-2 protein expression at 0.1 to 0.2 uM by Western blot analysis; type: functional, cell-based; conditions: dose 0.1-0.2 µM
# Outline: (§2)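 Huh-7 cells were treated with or without compound. Total protein extracts were separated by SDS-PAGE and transferred to PVDF. Membranes were probed with primary antibodies, then HRP-conjugated secondary antibody (1:10,000), and detected by enhanced chemiluminescence.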
# Homo sapiens = species on record: Homo sapiens; test: Inhibition of full length human Akt1 […] mutant assessed as remaining activity at 1 uM using GRPRTSSFAEGKK as substrate incubated for 40 mins by scintillation counting method relative to control
# Outline: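 Eurofins KinaseProfiler kinase assay on human Akt1, Akt2 and Akt3. Compounds were tested at 1 µM. Residual kinase activity is reported as % of control.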
# Huh-7 [5] = test: Induction of apoptosis in human Huh-7 cells assessed as early apoptotic cells at 0.2 uM by Annexin V/propidium iodide staining based flow cytometric analysis (reference value: 1.43%); type: functional
# Huh-7 [6] = test: Induction of autophagy in human Huh-7 cells assessed as reduction in cathepsin B activity at 0.2 uM in presence of 3-MA; type: functional, cell-based
# Huh-7 [7] = test: Induction of autophagy flux arrest in human Huh-7 cells assessed as reduction in LC3 at 0.2 uM by immunofluorescence staining based assay; type: functional, cell-based
# Outline: (§3)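 Huh-7 cells with or without 0.2 µM compound were immunofluorescently co-stained for LC3 (autophagosome) and LAMP1 (lysosome). Co-localization was assessed by fluorescence imaging.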
# Huh-7 [8] = test: Induction of autophagosome in human Huh-7 harboring GFP-LC3 cells at 0.2 uM in presence of 3-MA by fluorescence microscopic analysis; type: functional, cell-based
# Huh-7 [9] = test: Antitumour activity against human Huh-7 cells xenografted in nude mouse assessed as decrease in Ki-67 at […], ip up to 15 days by immunohistochemical analysis; type: functional, organism-based; conditions: time day <=15
# Outline: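 Subcutaneous Huh-7 xenografts in nude mice were dosed intraperitoneally at 25 or 50 mg/kg and followed over days 1–15. For IHC, tumour sections had microwave antigen retrieval in EDTA (pH 8.0) or citrate (pH 6.0) buffer. They were incubated with primary antibody at 37 °C for 30–40 min, then secondary antibody with HRP polymer for 30 min, and developed with DAB. Normal IgG served as negative control.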
# [10] = Effect on total GDK3beta protein level in human Huh-7 cells at 0.1 to 0.2 uM by Western blot analysis; type: ADME, cell-based; conditions: huh-7, 0.2 µM, dose 0.1-0.2 µM; outline: as §2
# Huh-7 [11] = test: Antitumour activity against human Huh-7 cells xenografted in nude mouse assessed as reduction in tumour weight at […], ip up to 15 days; type: functional, organism-based; conditions: time day <=15
# Huh-7 [12] = test: Induction of apoptosis in human Huh-7 cells assessed as early apoptotic cells at 0.1 uM by Annexin V/propidium iodide staining based flow cytometric analysis (reference value: 1.43%); type: functional
# Huh-7 [13] = test: Antitumour activity against human Huh-7 cells xenografted in nude mouse assessed as decrease in phosphorylation of AKT at 20 to 50 mg/kg, ip up to 15 days by immunohistochemical analysis; type: functional, organism-based; conditions: dose 20-50 mg/kg, time day <=15; outline: as §1
# Huh-7 [14] = test: Induction of autophagy in human Huh-7 cells assessed as reduction in cell viability up to 72 hrs in presence of Baf-A1 by MTT assay; type: functional, cell-based; conditions: time hrs <=72
# HepG2 = test: Cytotoxicity against human HepG2 cells assessed as reduction in cell viability by MTT assay; type: functional, cell-based
# Outline: (§4)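 Hepatoma cells were grown in DMEM with 10% FBS and streptomycin, then treated with compounds. Viability was read by MTT.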
# Huh-7 [15] = test: Induction of autophagy in human Huh-7 cells assessed as decrease in m-TOR phosphorylation at 0.1 to 0.2 uM by Western blot analysis; type: functional, cell-based; conditions: dose 0.1-0.2 µM; outline: as §2
# Huh-7 [16] = test: Induction of autophagy in human Huh-7 cells assessed as reduction in cathepsin D activity at 0.2 uM in presence of 3-MA; type: functional, cell-based
# Huh-7 [17] = test: Induction of apoptosis in human Huh-7 cells assessed as upregulation of cytochromeC protein expression at 0.1 to 0.2 uM by Western blot analysis; type: functional, cell-based; conditions: dose 0.1-0.2 µM; outline: as §2
# Huh-7 [18] = test: Induction of autophagy flux arrest in human Huh-7 cells assessed as reduction in LAMP1 at 0.2 uM by immunofluorescence staining based assay; type: functional, cell-based; outline: as §3
# Huh-7 [19] = test: Induction of autophagy in human Huh-7 cells assessed as reduction in cathepsin D activity at 0.2 uM in presence of Baf-A1; type: functional, cell-based
# Huh-7 [20] = test: Induction of apoptosis in human Huh-7 cells assessed as late apoptotic cells at 0.2 uM by Annexin V/propidium iodide staining based flow cytometric analysis (reference value: 3.15%); type: functional
# Huh-7 [21] = test: Induction of autophagy in human Huh-7 cells assessed as increase in p62/SQSTM1 protein expression at 0.1 to 0.2 uM by Western blot analysis; type: functional, cell-based; conditions: dose 0.1-0.2 µM; outline: as §2
# Hep 3B2 = test: Cytotoxicity against human Hep3B cells assessed as reduction in cell viability by MTT assay; type: functional, cell-based; outline: as §4
# Huh-7 [22] = test: Antitumour activity against human Huh-7 cells xenografted in nude mouse assessed as reduction in tumour growth at […], ip up to 15 days; type: functional, organism-based; conditions: time day <=15
# Outline: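 Nude mice bearing subcutaneous Huh-7 xenografts received 25 or 50 mg/Kg compound intraperitoneally. Tumor volume was followed from day 1 to day 15, with excised tumors weighed at the end. Body weight was also monitored.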
smiles,measurement,setting,value
O=C(C(CNC1CCCC1)c1ccc(Cl)cc1)N1CCN(c2ncnc3sc4c(c23)CCC4)CC1 (stereo not given),Activity,Huh-7 [1],inactive
same,IC50,[2],129 nM
same,Activity,Huh-7 [3],Active
same,Activity,Huh-7 [4],Active
same,Activity,Homo sapiens,1%
same,Activity,Huh-7 [5],7.1%
same,Activity,Huh-7 [6],inactive
same,Activity,Huh-7 [7],Active
same,Activity,Huh-7 [8],inactive
same,Activity,Huh-7 [9],Active
same,Activity,[10],Non-Toxic
same,Activity,Huh-7 [11],Active
same,Activity,Huh-7 [12],5.15%
same,Activity,Huh-7 [13],Active
same,Activity,Huh-7 [14],Active
same,IC50,HepG2,183 nM
same,Activity,Huh-7 [15],Active
same,Activity,Huh-7 [16],inactive
same,Activity,Huh-7 [17],Active
same,Activity,Huh-7 [18],Active
same,Activity,Huh-7 [19],Active
same,Activity,Huh-7 [20],9.13%
same,Activity,Huh-7 [21],Active
same,IC50,Hep 3B2,131 nM
same,Activity,Huh-7 [22],Active
